Experimental data as given in PMC5335871 (Bioorganic & medicinal chemistry letters, 2016).
pIC50: −log10 of the molar value.

Assays:
[1] = molecular target: T1, GPR35 (Homo sapiens, UniProt Q9HC97); format: cell-based; settings: 10 μM Zaprinast as agonist
In short: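 Antagonism measured against a 10 μM Zaprinast agonist challenge in U2OS cells permanently expressing HA-GPR35a and βarr2-GFP. Concentration-effect curves for agonist-mediated receptor activation were analysed by nonlinear regression and fitted to sigmoidal dose-response curves to obtain IC50.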

[2] = molecular target: T1, GPR35; settings: read-out: IC50, antagonism at GPR35; previously identified screening hits; cited from earlier work

T1 sequence (Q9HC97 whole entry): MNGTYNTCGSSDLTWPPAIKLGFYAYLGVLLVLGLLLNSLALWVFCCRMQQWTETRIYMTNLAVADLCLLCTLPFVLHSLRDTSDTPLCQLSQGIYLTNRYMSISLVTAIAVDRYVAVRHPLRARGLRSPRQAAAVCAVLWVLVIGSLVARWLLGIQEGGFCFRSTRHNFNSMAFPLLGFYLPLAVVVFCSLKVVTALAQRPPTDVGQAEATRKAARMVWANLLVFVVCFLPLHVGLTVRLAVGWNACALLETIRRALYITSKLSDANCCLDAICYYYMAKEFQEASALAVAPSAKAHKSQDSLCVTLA

| SMILES | activity as GPR35 antagonist (in words) [1] | pIC50 [2] |
| --- | --- | --- |
| O=C(Nc1ccc2nc(SCc3ccc(Cl)cc3)sc2c1)c1ccccc1C(=O)N1CCCCC1 [Compound 2] | devoid of activity | – |
| O=C(Nc1ccc2nc(SCc3ccc(Cl)cc3)sc2c1)c1ccccc1C(=O)N1CCCC1 [Compound 3] | devoid of activity | – |
| O=C(Nc1ccc2nc(SCc3ccncc3)sc2c1)c1ccccc1C(=O)N1CCOCC1 [Compound 9] | inactive | – |
| CNC(=S)NN=Cc1c(C(=O)OC)cnn1-c1ccc(F)cc1F [Compound 13] | – | 6.80 |
